Screening data deposited in PubChem by several laboratories.
An excerpt weighted towards active compounds, which were near 5.7% of everything screened.
Beta cell apopt = blocks beta cell apoptosis; INS-1E cytokine-induced death, ATP luminescence, 48 h; percent of positive-control rescue, neutral wells zero; protection from apoptosis, % (concentration not given with the values); 0.8% of 300,000 active; AID 435005;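 active means Every replicate reaches about 75%, or at least half do and their mean reaches it too, limit read from the data; inconclusive means At least half of replicates reach the limit but their mean does not; inactive means Under half of replicates reach the limit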;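 further: 0% = cytokine-treated negative control wells and 100% = positive control rescue; higher means more ATP so stronger rescue from cytokine killing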
Calb FLC = affects C. albicans growth with fluconazole; growth inhibition, % (concentration not given with the values); 0.57% of 300,000 active; C. albicans CaCi-2 (fluconazole-resistant clinical isolate) + fluconazole, Alamar Blue growth, 48 h; AID 1979;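 active means growth inhibition above about 58% in most replicates, limit read from the data, passing the limit was not always enough; inconclusive means exactly half the replicates above a set limit; inactive means most replicates below a set limit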;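 further: all wells also contain fluconazole at 8 µg/ml as a sub-toxic cotreatment; 0% = median of DMSO wells and 100% = median of geldanamycin control wells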
Mdm2 MdmX PPI = disrupts the human Mdm2-MdmX interaction; 3% of 330,000 active; inhibition, % at 8 µM; SaOS-2 split-luciferase Mdm2/MdmX complementation, luminescence; AID 485346;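 active means inhibition of at least 50% at 8 µM in the primary screen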
CSC inhib = cancer stem cell inhibition; cancer stem cell-like cells viability, luminescence; inhibition, % at 7.5 µM; 1.1% of 300,000 active; in the data active means inhibition above about 75%; inconclusive means no clear call, values can overlap the other calls; tested in HMLE shEcad cells
T cruzi repl = T. cruzi replication inhibition; T. cruzi beta-gal in NIH3T3, luminescence, 90 h; 1.4% of 300,000 active; inhibition, % (no concentration beside the values);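 active means mean inhibition across valid replicates above about 55%, limit read from the data; inconclusive means mean below that limit but half or more replicates reach it; inactive means mean below it, under half of replicates reach it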;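 further: signal also drops with host cell toxicity which is not excluded here; 0% = plate median of DMSO wells and 100% = zero luminescence signal; higher percent means less beta-gal luminescence so fewer parasites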
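System – NIH/3T3 host cells with β-galactosidase reporter T. cruzi · Doses – single 50 nL compound addition per well in DMSO · Reagent – 5000 T. cruzi trypomastigotes/well · Medium – Low-serum DMEM with 2% FBS · Timing – ≥90 h infection period, 3 h prior cell attachment · Evaluation – parasite load inhibition, % · Technique – GalScreen luminescence, 60 min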
SKKanGAS inh = SKKanGAS growth inhibition; inhibition, % at 7.5 µM; S. pyogenes SKKanGAS, kanamycin growth, BacTiter-Glo, 6 h; 1.3% of 300,000 active;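 active means mean replicate score, as percent of positive control median, at least 50; inconclusive means mean below 50 but one replicate at or above 50; inactive means mean and every replicate below 50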;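 further: strain carries kanamycin resistance gene driven by streptokinase promoter and grows in 40 µg/ml kanamycin; loss of luminescence reflects streptokinase promoter inhibition or plain growth inhibition; 0% = median of DMSO wells and 100% = positive control at its reference dose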
* hit, by the source's call; ? = inconclusive; / = not tested or not shown.

SMILES	Beta cell apopt	Calb FLC	Mdm2 MdmX PPI	CSC inhib	T cruzi repl	SKKanGAS inh
Cc1ccc(S(=O)(=O)N(CC(=O)Nc2ccccc2)C(=O)N2CCN(C)CC2)cc1	-3	-9	17	-10	2	0
COc1ccc(C(=O)OC2CCN(C)CC2)cc1	-6	-8	6	51	55*	9
COc1ccc(-c2cc(-c3ccccc3)c(C#N)c(SCC(=O)Nc3ncc(C)s3)n2)cc1	/	2	27	/	56*	14
CCOC(=O)C1=C(O)c2ccccc2C(=O)/C1=C\c1ccc(CC)cc1	-8	56	/	27	-32	81*
CC(=O)Nc1nc(NC(=O)/C=C/c2ccccc2)n(-c2ccccc2)n1	13	-3	29	14	27	97*
Cc1cccc(CSc2nc3c(c(-c4cccs4)c2C#N)CN(C)CC3)c1	/	-6	22	-2	58*	-4
COc1cccc(CNC(=O)CN2CCC(c3nc4ccc(C)cc4[nH]3)CC2)c1	/	14	13	-5	55*	-5
CCn1c(CC(=O)Nc2ccc(F)cc2)nnc1SCC(=O)Nc1nncs1	-2	-8	4	-11	-15	-1
Cc1ccc2nc3c(cc(C(N)=S)c(=N)n3CCCOC(C)C)c(=O)n2c1	9	14	49	/	64*	1
O=C(NC12CC3CC(CC(C3)C1)C2)c1ccc(-c2cccc(Cl)c2)o1	16	-5	28	95*	44	9
O=C(CCC(=O)Nc1nnc(C2CCCCC2)s1)Nc1ccccc1	-2	-4	19	-13	-3	-1
COc1ccc(CNC(=O)C(=O)NCC2OCCN2S(=O)(=O)c2ccccc2)cc1 (stereo unspecified)	-1	-20	12	0	12	-1
COc1ccc(/C=C/C(=O)OC2CCCCC2CN(C)C)cc1 (stereo unspecified)	0	-5	21	12	28	-7
CCn1nc(C)c(NC(=O)/C=C/c2ccc(OC)c(COc3ccc(Cl)cc3Br)c2)c1C	/	-9	32	35	55*	7
COc1ccc(S(=O)(=O)N2CCOCC2)cc1NC(=O)c1ccncc1	2	/	10	-15	/	/
Cc1cc(O)c(Oc2cc(C)cc(O)c2O)c(O)c1	-11	?	-3	80*	-12	3
O=C(NCCc1nc2ccccc2[nH]1)c1ccc(Cl)c([N+](=O)[O-])c1	0	-4	6	-1	40	11
Cc1c(CCC(=O)O)c(=O)oc2c(C)c3occ(-c4ccc(Cl)cc4)c3cc12	11	4	-11	-2	5	58*
O=C(NC12CC3CC(CC(C3)C1)C2)c1ccc(COc2ccc(Cl)cc2[N+](=O)[O-])o1	5	/	12	4	/	/
C=CCc1c(C)c(C#N)c2nc3ccccc3n2c1NCCN(C)C	2	91*	15	5	49	-1
O=C(CN(C(=O)c1csnn1)c1ccc(F)c(Cl)c1)NC1CCCC1	4	-1	26	-19	-4	-11
COc1ccc2nc(C)cc(Nc3ccc(N4CCOCC4)cc3)c2c1	/	-14	27	/	61*	-1
COc1cccc(/C=N/NC(=S)NC2CC3CC2C2C=CCC32)c1O (stereo unspecified)	2	13	32	0	-19	109*
COc1cc(OC)cc(C(=O)NCCNc2nc3cc(C)cc(C)c3cc2C#N)c1	8	11	20	77*	6	15
Nc1c2c(nn1-c1ccccc1)CCC2	-2	-11	13	/	-5	-8
SMILES	Beta cell apopt	Calb FLC	Mdm2 MdmX PPI	CSC inhib	T cruzi repl	SKKanGAS inh
Cc1cc(C)n(-c2nc(SCC(=O)Nc3nccs3)c3c4c(sc3n2)COC(C)(C)C4)n1	20	-4	42	3	-7	58*
CC(=O)C1=NN(c2ccccc2)C(c2cccs2)N1c1ccc(N(C)C)cc1 (stereo unspecified)	103*	-2	25	2	55*	-1
CCOC(=O)N1CCN(c2cc3[nH]c(=S)[nH]c3cc2F)CC1	1	7	13	-13	1	0
O=C(CNC(=O)c1cccc(F)c1)N/N=C/c1cc(Br)ccc1OC(=O)/C=C/c1ccco1	/	-12	/	/	31	14
O=C(CNC(=O)c1cc(S(=O)(=O)N2CCCCC2)ccc1N1CCOCC1)Nc1ccc(F)c(F)c1	/	-1	19	-16	0	-4
O=C(c1cc2sccc2n1Cc1ccc(F)cc1)N1CCN(c2nc3ccccc3s2)CC1	100*	-2	4	25	41	23
CC(C)Sc1nc2c(c(=O)n(C)c(=O)n2C)n1Cc1ccc(Cl)cc1	2	2	6	7	29	14
c1ccc(CCn2nnnc2C(c2cccnc2)N2CCN(c3ccccc3)CC2)cc1 (stereo unspecified)	6	2	4	16	74*	0
CCCc1[nH]c2ccc(C#N)cc2c1CCC	-4	-22	34	82*	39	39
COC(=O)c1cccc(Nc2cc(C)nc(-c3ccccc3O)n2)c1	24	7	14	?	58*	2
O=C(CN1C(=O)COc2ccc(S(=O)(=O)N3CCCCCC3)cc21)NCc1ccc(F)cc1	7	2	33	/	5	1
COc1cc(OC)nc(-n2ncc(Br)c(Br)c2=O)n1	99*	/	/	107*	/	/
CC(=O)C[C@@H](O)CC(=O)[C@H]1OC(=O)[C@H](C)CCCCc2ccccc21	-5	/	11	/	/	/
O=C(Nc1ccc(Cl)cn1)c1cc2ccccc2o1	-4	-5	-212	/	-4	-7
Cc1ccc(NC(=O)c2c(C)noc2-c2snnc2C)cc1	-3	-6	2	12	0	4
Cc1cccc(NNC(=O)C(=O)NNc2cccc(C)c2)c1	1	100*	12	93*	16	-6
CNCCNC[C@H](Cc1cccc2ccccc12)NCCc1ccccc1	6	/	9	12	/	/
Cc1ccc(C(=O)NCCNS(=O)(=O)c2ccccc2)cn1	-8	3	20	-7	-1	-3
O=C(N/N=C/c1cc([N+](=O)[O-])ccc1O)C(O)(c1ccccc1)c1ccccc1	/	98*	25	18	4	51*
CCc1cc2c(-c3ccccc3)cc(=O)oc2cc1OC(C)C(=O)O (stereo unspecified)	-3	7	18	-20	-4	1
C(#Cc1ccccc1)C[N+]1(CC#Cc2ccccc2)CCCCC1	/	82*	20	2	66*	-12
Cc1ccc(Nc2nnc(-c3ccc(N4CCOCC4)c([N+](=O)[O-])c3)c3ccccc23)cc1	17	67	10	48	51	35
Cc1ccc(NC(=O)COC(=O)c2nn(-c3ccc(Cl)cc3)cc2O)cc1	1	/	-7	6	/	/
